In brackets after ≈: the same amount, converted by molar mass. Activity calls are given as the source filed them. No cut-off for these calls is given here.
Experiments:
Salmonella typhi [1] = test: Antibacterial activity against Salmonella typhi at 1 mg/ml incubated for 18 hrs by well plate technique; type: functional, Salmonella enterica subsp. enterica serovar Typhi; details: for zone of inhibition at 1000 µg/mL: Salmonella enterica, read-out: DIZ
Procedure, shortened: (§1)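 Well diffusion on nutrient agar; strains kept on nutrient agar at 37 °C, grown statically in nutrient broth 18-24 h at 37 °C, diluted in saline, 0.1 ml spread per plate. Compounds in DMSO at 1 and 0.5 mg/mL added to cork-bored wells; 18 h at 37 °C. Inhibition zone diameter measured, DMSO value subtracted; triplicate; streptomycin reference.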

Pseudomonas aeruginosa [2] = test: Antibacterial activity against Pseudomonas aeruginosa at 1 mg/ml incubated for 18 hrs by well plate technique; type: functional; details: for zone of inhibition at 1000 µg/mL: read-out: DIZ
Procedure, shortened: (§2)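 Bacteria kept on nutrient agar at 37 °C, grown statically in nutrient broth (start ~10-100 cfu/mL) at 37 °C for 18-24 h. Suspensions diluted in saline and spread on nutrient agar, then wells cut with a cork borer. Compound in DMSO at 1 or 0.5 mg/mL added to wells, 37 °C, 18 h. Inhibition zone diameter measured minus DMSO value; triplicate; streptomycin standard.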

[3] = system: Mycobacterium tuberculosis; test: Antitubercular activity against Mycobacterium tuberculosis H37Rv ATCC 27294/XDR-TB incubated for 28 days by agar dilution method; type: functional; details: 672 h
Procedure, shortened: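 Agar dilution: two-fold dilutions in Middlebrook 7H11 agar with OADC. Inoculum from fresh 7H11/OADC slants adjusted to 1 mg/mL wet weight in 0.05% Tween 80 saline, diluted 10^-2 (~10⁷ cfu/mL); 5 µL spotted per tube. Incubated 37 °C; MIC, lowest concentration fully inhibiting growth, read after 28 days, in triplicate.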

Aspergillus flavus [4] = test: Antifungal activity against Aspergillus flavus at 0.5 mg/ml incubated for 3 days; type: functional; details: for zone of inhibition at 500 µg/mL: 72 h, read-out: IZ
Procedure, shortened: (§3)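 Well plate method on potato dextrose agar. Fungal stock suspended in distilled water with Tween 80 and swabbed over plates. Samples in DMSO at 1 and 0.5 mg/mL added to wells, incubated 25 °C for 3 days, then scored for inhibition zones; fluconazole standard.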

Candida albicans [5] = test: Antifungal activity against Candida albicans at 0.5 mg/ml incubated for 3 days; type: functional; details: for zone of inhibition at 500 µg/mL: 72 h, read-out: IZ; procedure, shortened: as §3
Salmonella typhi [6] = test: Antibacterial activity against Salmonella typhi at 0.5 mg/ml incubated for 18 hrs by well plate technique; type: functional, Salmonella enterica subsp. enterica serovar Typhi; details: for zone of inhibition at 500 µg/mL: Salmonella enterica, read-out: DIZ; procedure, shortened: as §1
Pseudomonas aeruginosa [7] = test: Antibacterial activity against Pseudomonas aeruginosa at 0.5 mg/ml incubated for 18 hrs by well plate technique; type: functional; details: for zone of inhibition at 500 µg/mL: read-out: DIZ; procedure, shortened: as §2
Escherichia coli [8] = test: Antibacterial activity against Escherichia coli at 1 mg/ml incubated for 18 hrs by well plate technique; type: functional; details: for zone of inhibition at 1000 µg/mL: read-out: DIZ; procedure, shortened: as §2
Candida albicans [9] = test: Antifungal activity against Candida albicans at 1 mg/ml incubated for 3 days; type: functional; details: for zone of inhibition at 1000 µg/mL: 72 h, read-out: IZ; procedure, shortened: as §3
[10] = system: Chrysosporium keratinophilum; test: Antifungal activity against Chrysosporium keratinophilum at 0.5 mg/ml incubated for 3 days; type: functional; details: for zone of inhibition at 500 µg/mL: 72 h, read-out: IZ; procedure, shortened: as §3
Escherichia coli [11] = test: Antibacterial activity against Escherichia coli at 0.5 mg/ml incubated for 18 hrs by well plate technique; type: functional; details: for zone of inhibition at 500 µg/mL: read-out: DIZ; procedure, shortened: as §2
Staphylococcus aureus [12] = test: Antibacterial activity against Staphylococcus aureus at 0.5 mg/ml incubated for 18 hrs by well plate technique; type: functional; details: for zone of inhibition at 500 µg/mL: read-out: DIZ; procedure, shortened: as §2
[13] = Antioxidant activity assessed as DPPH radical scavenging activity incubated for 10 mins by UV-visible spectrometry; type: physicochemical
Procedure, shortened: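 DPPH free-radical scavenging; absorbance read at 517 nm against a methanol blank. % scavenging = (A control − A sample)/A control × 100.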

[14] = system: Chrysosporium keratinophilum; test: Antifungal activity against Chrysosporium keratinophilum at 1 mg/ml incubated for 3 days; type: functional; details: for zone of inhibition at 1000 µg/mL: 72 h, read-out: IZ; procedure, shortened: as §3
Staphylococcus aureus [15] = test: Antibacterial activity against Staphylococcus aureus at 1 mg/ml incubated for 18 hrs by well plate technique; type: functional; details: for zone of inhibition at 1000 µg/mL: read-out: DIZ; procedure, shortened: as §2
Aspergillus flavus [16] = test: Antifungal activity against Aspergillus flavus at 1 mg/ml incubated for 3 days; type: functional; details: for zone of inhibition at 1000 µg/mL: 72 h, read-out: IZ; procedure, shortened: as §3
[17] = Salmonella enterica subsp. enterica serovar Typhi

Structure (SMILES) | zone of inhibition at 1000 µg/mL (Salmonella typhi [1]) [mm] | zone of inhibition at 1000 µg/mL (Pseudomonas aeruginosa [2]) [mm] | MIC [3] [µg/mL] | zone of inhibition at 500 µg/mL (Salmonella typhi [6]) [mm] | zone of inhibition at 500 µg/mL (Pseudomonas aeruginosa [7]) [mm] | zone of inhibition at 1000 µg/mL (Escherichia coli [8]) [mm] | inhibition zone (IZ) [10] | zone of inhibition at 500 µg/mL (Escherichia coli [11]) [mm] | zone of inhibition at 500 µg/mL (Staphylococcus aureus [12]) [mm] | inhibition (INH) [13] [%] | zone of inhibition at 1000 µg/mL (Staphylococcus aureus [15]) [mm] | zone of inhibition at 500 µg/mL (Aspergillus flavus [4]) [mm] | zone of inhibition at 500 µg/mL (Candida albicans [5]) [mm] | zone of inhibition at 1000 µg/mL (Candida albicans [9]) [mm] | zone of inhibition at 1000 µg/mL [14] [mm] | zone of inhibition at 1000 µg/mL (Aspergillus flavus [16]) [mm] | also measured
Cc1nn2c(-c3nc4cc([N+](=O)[O-])ccc4[nH]3)c(-c3ccc(F)cc3)nc2s1 | 2 | 1 | 50 (≈ 127 µM) | 1 | 3 | 4 | inactive | 2 | 2 | 25.9 | 3 | – | – | – | – | – | inhibition zone (IZ) (Aspergillus flavus [4]): inactive; inhibition zone (IZ) (Candida albicans [5]): inactive; inhibition zone (IZ) (Candida albicans [9]): inactive; inhibition zone (IZ) [14]: inactive; inhibition zone (IZ) (Aspergillus flavus [16]): inactive
CN[C@@H]1[C@H](O[C@H]2[C@H](O[C@H]3[C@H](O)[C@@H](O)[C@H](N=C(N)N)[C@@H](O)[C@@H]3N=C(N)N)O[C@@H](C)[C@]2(O)C=O)O[C@@H](CO)[C@H](O)[C@H]1O [STREPTOMYCIN] | 17.2 | 16.7 | – | 15.7 | 13.6 | 18.6 | – | 14.3 | 12.5 | – | 16.8 | – | – | – | – | – | –
Cc1cc(C(C)(C)C)c(O)c(C(C)(C)C)c1 [BUTYLATED HYDROXYTOLUENE] | – | – | – | – | – | – | – | – | – | 88.6 | – | – | – | – | – | – | –
NNC(=O)c1ccncc1 [ISONIAZID] | – | – | 0.1 (≈ 0.729 µM) | – | – | – | – | – | – | – | – | – | – | – | – | – | –
NC(=O)c1cnccn1 [PYRAZINAMIDE] | – | – | 50 (≈ 406 µM) | – | – | – | – | – | – | – | – | – | – | – | – | – | –
Cc1ccc(-c2nc3sc(C)nn3c2-c2nc3cc(Cl)ccc3[nH]2)cc1 | 8 | 9 | 50 (≈ 132 µM) | 7 | 6 | 8 | inactive | 5 | 7 | 30.6 | 10 | 1 | 1 | 4 | 2 | 3 | –
Cc1nn2c(-c3nc4cc([N+](=O)[O-])ccc4[nH]3)c(-c3ccc(Cl)cc3)nc2s1 | 6 | 8 | 50 (≈ 122 µM) | 4 | 5 | 6 | inactive | 4 | 7 | 29.8 | 9 | – | – | – | – | – | inhibition zone (IZ) (Aspergillus flavus [4]): inactive; inhibition zone (IZ) (Candida albicans [5]): inactive; inhibition zone (IZ) (Candida albicans [9]): inactive; inhibition zone (IZ) [14]: inactive; inhibition zone (IZ) (Aspergillus flavus [16]): inactive
Cc1nn2c(-c3nc4cc(Cl)ccc4[nH]3)c(-c3ccc(F)cc3)nc2s1 | 10 | 13 | 25 (≈ 65.1 µM) | 7 | 10 | 11 | – | 8 | 6 | 39.5 | 9 | 5 | 7 | 9 | 8 | 7 | zone of inhibition at 500 µg/mL [10]: 6 mm
COc1ccc(-c2nc3sc(-c4ccccc4Cl)nn3c2-c2nc3cc([N+](=O)[O-])ccc3[nH]2)cc1 | – | – | 50 (≈ 99.4 µM) | – | – | – | inactive | – | – | 22.1 | – | – | – | – | – | – | diameter of the inhibition zone (DIZ) (Salmonella typhi [1]; [17]): inactive; diameter of the inhibition zone (DIZ) (Pseudomonas aeruginosa [2]): inactive; inhibition zone (IZ) (Aspergillus flavus [4]): inactive; inhibition zone (IZ) (Candida albicans [5]): inactive; diameter of the inhibition zone (DIZ) (Salmonella typhi [6]; [17]): inactive; diameter of the inhibition zone (DIZ) (Pseudomonas aeruginosa [7]): inactive; diameter of the inhibition zone (DIZ) (Escherichia coli [8]): inactive; inhibition zone (IZ) (Candida albicans [9]): inactive; diameter of the inhibition zone (DIZ) (Escherichia coli [11]): inactive; diameter of the inhibition zone (DIZ) (Staphylococcus aureus [12]): inactive; inhibition zone (IZ) [14]: inactive; diameter of the inhibition zone (DIZ) (Staphylococcus aureus [15]): inactive; inhibition zone (IZ) (Aspergillus flavus [16]): inactive
Cc1nn2c(-c3nc4ccccc4[nH]3)c(-c3ccc(Cl)cc3)nc2s1 | 3 | 5 | 25 (≈ 68.3 µM) | 1 | 3 | 4 | – | 3 | 3 | 28.8 | 4 | 5 | 4 | 6 | 7 | 6 | zone of inhibition at 500 µg/mL [10]: 6 mm
CC[C@@H](CO)NCCN[C@@H](CC)CO [ETHAMBUTOL] | – | – | 3.13 (≈ 15.3 µM) | – | – | – | – | – | – | – | – | – | – | – | – | – | –
OC(Cn1cncn1)(Cn1cncn1)c1ccc(F)cc1F [FLUCONAZOLE] | – | – | – | – | – | – | – | – | – | – | – | 10 | 20 | 23 | 16 | 14 | zone of inhibition at 500 µg/mL [10]: 14 mm

— ChEMBL document CHEMBL3414425, “Synthesis and biological evaluation of new imidazo[2,1-b][1,3,4]thiadiazole-benzimidazole derivatives” (Eur J Med Chem, 2015)
